In PMC8028158 (ACS Omega, 2021):
Entries after “also recorded” stand apart in the source; their conditions may differ.

Assays:
AGS cells = assay: MTT cell viability assay, AGS; format: cell-based, human; conditions: Homo sapiens, AGS, 72 h, read-out: IC50 cell proliferation, AGS
Summary of the method: (§1)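 Cells were seeded at 2000 per well, incubated overnight and exposed to test compound for 72 h. MTT was added for 4 h, formazan was dissolved in DMSO and absorbance was read at 570 nm. Viability was normalized to untreated wells, giving mean ± SEM of three trials. IC50 was calculated from relative survival.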

MKN-45 cells [1] = assay: Boyden chamber / Transwell cell migration assay; format: cell-based, human; conditions: 24 h
Summary of the method: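 MKN-45 cells in serum-free medium were seeded with test compound on uncoated Transwell membranes (8 μm pores), with complete medium containing 10% FBS in the lower chamber, and left to migrate for 24 h. Cells on the upper surface were removed. Cells on the underside were fixed, stained with crystal violet and counted in six random fields. A positive-control compound was run alongside.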

mouse TRPC7 = molecular target: T1, mouse TRPC7 (Mus musculus, UniProt Q9WVC5); assay: Fluorescence Ca2+ assay in TRPC7-HEK293 cells; format: cell-based; conditions: induced by 10 μM HDM
T1 sequence (Q9WVC5 1-862): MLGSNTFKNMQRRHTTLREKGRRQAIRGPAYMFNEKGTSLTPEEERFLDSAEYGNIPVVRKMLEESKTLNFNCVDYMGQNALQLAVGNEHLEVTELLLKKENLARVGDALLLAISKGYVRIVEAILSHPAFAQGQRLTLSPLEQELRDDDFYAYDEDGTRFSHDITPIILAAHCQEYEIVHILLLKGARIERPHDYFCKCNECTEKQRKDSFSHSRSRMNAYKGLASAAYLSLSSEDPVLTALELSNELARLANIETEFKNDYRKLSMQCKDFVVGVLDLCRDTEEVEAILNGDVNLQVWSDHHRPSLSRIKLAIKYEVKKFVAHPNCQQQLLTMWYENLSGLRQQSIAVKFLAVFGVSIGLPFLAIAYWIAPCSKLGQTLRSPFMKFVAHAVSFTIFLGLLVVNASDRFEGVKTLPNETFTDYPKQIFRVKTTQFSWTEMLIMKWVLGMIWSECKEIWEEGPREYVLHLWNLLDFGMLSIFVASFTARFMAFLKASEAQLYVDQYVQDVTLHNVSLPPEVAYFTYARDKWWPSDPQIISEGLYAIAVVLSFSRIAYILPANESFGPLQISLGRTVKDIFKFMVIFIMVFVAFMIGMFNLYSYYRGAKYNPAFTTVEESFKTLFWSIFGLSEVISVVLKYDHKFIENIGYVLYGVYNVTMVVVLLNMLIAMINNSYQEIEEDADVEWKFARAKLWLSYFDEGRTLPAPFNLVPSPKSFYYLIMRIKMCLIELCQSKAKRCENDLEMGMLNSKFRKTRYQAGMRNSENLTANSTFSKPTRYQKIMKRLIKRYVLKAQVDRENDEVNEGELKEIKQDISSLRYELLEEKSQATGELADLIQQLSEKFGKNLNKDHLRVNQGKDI

MKN-45 cells [2] = assay: MTT cell viability assay, MKN-45; format: cell-based, human; conditions: Homo sapiens, MKN-45, 72 h, read-out: IC50 cell proliferation, MKN-45
Summary of the method: as §1

human TRPC3 = molecular target: T2, human TRPC3 (Homo sapiens, UniProt Q13507); assay: Fluorescence Ca2+ assay in TRPC3-HEK293 cells; format: cell-based
T2 sequence (Q13507 1-921): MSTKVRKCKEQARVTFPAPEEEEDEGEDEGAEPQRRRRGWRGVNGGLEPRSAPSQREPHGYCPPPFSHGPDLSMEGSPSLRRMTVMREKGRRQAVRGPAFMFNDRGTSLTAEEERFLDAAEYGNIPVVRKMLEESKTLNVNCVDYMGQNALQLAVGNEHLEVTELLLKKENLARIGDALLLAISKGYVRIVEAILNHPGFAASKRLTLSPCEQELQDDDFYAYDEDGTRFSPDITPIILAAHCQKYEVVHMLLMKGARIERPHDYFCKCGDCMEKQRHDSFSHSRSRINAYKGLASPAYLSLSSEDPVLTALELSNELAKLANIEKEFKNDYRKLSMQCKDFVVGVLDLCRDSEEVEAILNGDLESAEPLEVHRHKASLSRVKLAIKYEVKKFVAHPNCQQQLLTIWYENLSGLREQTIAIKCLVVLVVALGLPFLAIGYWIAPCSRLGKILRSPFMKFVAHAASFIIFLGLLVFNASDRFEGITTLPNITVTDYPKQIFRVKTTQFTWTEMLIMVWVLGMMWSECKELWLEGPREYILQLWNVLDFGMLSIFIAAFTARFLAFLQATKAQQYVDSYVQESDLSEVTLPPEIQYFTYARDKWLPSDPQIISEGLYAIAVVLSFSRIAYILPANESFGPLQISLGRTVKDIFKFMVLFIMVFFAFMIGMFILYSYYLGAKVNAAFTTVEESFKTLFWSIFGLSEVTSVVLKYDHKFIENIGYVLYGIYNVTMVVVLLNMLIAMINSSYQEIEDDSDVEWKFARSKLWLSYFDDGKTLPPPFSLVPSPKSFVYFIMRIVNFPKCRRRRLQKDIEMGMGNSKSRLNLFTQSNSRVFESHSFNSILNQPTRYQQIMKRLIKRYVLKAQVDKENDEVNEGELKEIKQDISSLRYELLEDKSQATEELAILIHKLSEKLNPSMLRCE

IC50 (AGS cells): 12 ± 1.01 µM
IC50 (MKN-45 cells [2]): 8 ± 0.51 µM
IC50 (human TRPC3): 3.3 ± 0.13 µM
SMILES: COc1cccc2sc(N(CCN(C)C)C(=O)c3ccc4c(c3)CCCC4)nc12 [Compound 1s, N-(2-(dimethylamino)ethyl)-N-(4-methoxybenzo[d]thiazol-2-yl)-5,6,7,8-tetrahydronaphthalene-2-carboxamide]
MKN-45 cell invasion (movement through the pores toward chemoattractant) (MKN-45 cells [1]): inhibited
Effect on Ca2+ response in TRPC7-HEK293 cells (mouse TRPC7): almost did not cause a discernible Ca^2+ response; also recorded: little or no effect; also recorded: no effect
